From PubChem
Rows were chosen to be rich in hits. Some 9.4% of all compounds tested hit in one or more screens of this group.
Beta cell apopt: inhibitors of cytokine-induced beta cell apoptosis, primary screen, luminescence; INS-1E cytokine-induced death, ATP luminescence, 48 h; percent of positive-control rescue, neutral wells zero; protection from apoptosis, % (no concentration beside the values); actives 0.8% (n = 300,000);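 active means Every replicate reaches about 75%, or at least half do and their mean reaches it too, limit read from the data; inconclusive means At least half of replicates reach the limit but their mean does not; inactive means Under half of replicates reach the limit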;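 further: higher means more ATP so stronger rescue from cytokine killing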
T cruzi inh: inhibitors of intracellular T. cruzi growth, primary screen, luminescence, NIH3T3 host cells; T. cruzi beta-gal in NIH3T3, 90 h; inhibition, % (concentration not given with the values); actives 1.4% (n = 300,000); AID 1885, 2009;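 active means mean inhibition across valid replicates above about 55%, limit read from the data; inconclusive means mean below that limit but half or more replicates reach it; inactive means mean below it, under half of replicates reach it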;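 further: signal also drops with host cell toxicity which is not excluded here; higher percent means less beta-gal luminescence so fewer parasites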
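System – NIH/3T3 host cells with β-galactosidase reporter T. cruzi · Doses – single 50 nL compound addition per well in DMSO · Reagent – 5000 T. cruzi trypomastigotes/well · Medium – Low-serum DMEM with 2% FBS · Timing – ≥90 h infection period, 3 h prior cell attachment · Evaluation – parasite load inhibition, % · Technique – GalScreen luminescence, 60 min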
L major viab: Leishmania major promastigote growth inhibition, primary screen; inhibition, % at 10 µM; Leishmania major promastigotes, resazurin fluorescence viability; actives 9% (n = 200,000); in the data active means inhibition above about 50%;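 further: promastigotes grown with compound for 44 hours at 28 °C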
SKKanGAS inh: S. pyogenes SKKanGAS growth inhibitors in kanamycin, primary screen, streptokinase expression inhibitor project, SKKanGAS strain, BacTiter-Glo luminescence | AID 1662, 2009 | 6 h | inhibition, % at 7.5 µM | actives 1.3% (n = 300,000);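 active means mean replicate score, as percent of positive control median, at least 50; inconclusive means mean below 50 but one replicate at or above 50; inactive means mean and every replicate below 50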;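 further: strain carries kanamycin resistance gene driven by streptokinase promoter and grows in 40 µg/ml kanamycin; loss of luminescence reflects streptokinase promoter inhibition or plain growth inhibition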
Mdm2-MdmX inh: inhibitors of human Mdm2-MdmX association, primary screen, cell-based, luminescence, split luciferase, SaOS-2, uHTS; SaOS-2 split-luciferase Mdm2/MdmX complementation; inhibition, % at 8 µM; actives 3% (n = 330,000); AID 485346, 2010;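 active means inhibition of at least 50% at 8 µM in the primary screen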
CSC inhib: cancer stem cell viability inhibitors, primary screen, luminescence | actives 1.1% (n = 300,000) | inhibition, % at 7.5 µM | cancer stem cell-like cells viability; in the data active means inhibition above about 75%; inconclusive means no clear call, values can overlap the other calls; tested in HMLE shEcad cells
Lmaj promast 1uM: Leishmania major promastigote growth inhibition, confirmation, 1 µM repeat of primary hits. shares compounds with L major viab. L. major promastigote growth, resazurin fluorescence, 48 h. inhibition, % at 1 µM. actives 13% (n = 1,100). AID 1258, 2008;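 active means inhibition above about 50% in both repeat tests, limit read from the data; inconclusive means one repeat under the set limit, the other over it; inactive means both repeats under the set limit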
Large screens that a line does not name were inactive (follow-up assays come after a bar, where shown).

C=C(C)C1CC=C(C)/C(=N/NC(=O)c2cccs2)C1 (stereo not given)	none
COc1ccccc1CO/N=C/c1cccn1-c1nccc(N(C)C)c1C#N	L major viab 71 (no result: Beta cell apopt) | Lmaj promast 1uM inactive
CCN(CC)CC(=O)Nc1ccc2c(c1)N(C(=O)CN(CC)CC)c1ccccc1CC2	L major viab 99.3 | Lmaj promast 1uM inactive
CCc1nc2c(c(=O)[nH]1)C1(CCCC1)Cc1ccccc1-2	none
Cc1cc(C)n(CCc2nc(-c3cc4ccccc4o3)cs2)n1	L major viab 100 | Lmaj promast 1uM inactive
OCCNc1ncnc2c1c(-c1ccccc1)c(-c1ccccc1)n2Cc1ccco1	none
O=S(=O)(c1ccccc1)N1CCN(c2ncnc3scc(-c4ccccc4)c23)CC1	none (no result: L major viab)
Cc1ccc(C)c(S(=O)(=O)NCCOC(=O)Nc2sc(=S)n(C)c2C)c1	L major viab 88 | Lmaj promast 1uM inactive
CC(c1ccccc1C(O)(c1ccccc1)c1ccccc1)N(C)C (stereo not given)	L major viab 99.3 | Lmaj promast 1uM inactive
c1ccc2c(-c3c[nH]c4ccccc34)c3ccccc3nc2c1	L major viab 55, SKKanGAS inh inconclusive | Lmaj promast 1uM inactive
CC1(C)CC(=O)c2cc(C(=O)NNc3ccccc3)c(=O)n(-c3ccccc3)c2C1	L major viab 52.3 | Lmaj promast 1uM inactive
Cc1cc(C)c(/C=N/n2c(C)cc(C)c(C#N)c2=O)c(C)c1	L major viab 73 | Lmaj promast 1uM inactive
Cc1ccc(C(=O)NC(=C(Cl)Cl)S(=O)(=O)c2ccccc2)cc1	L major viab 72.3, CSC inhib 98.0 | Lmaj promast 1uM inactive
Cc1cc(C)nc(/N=c2/ssnc2Cl)c1	L major viab 99.4 | Lmaj promast 1uM 93.6
CC[n+]1c(C)sc2c(C)cc(C)cc21	L major viab 69 | Lmaj promast 1uM inactive
CCN1C(=O)N(c2cccc3ccccc23)C(C)=CC1(C)C	L major viab 50.7 | Lmaj promast 1uM inactive
Cc1noc(C)c1C(c1ccccc1)S(=O)(=O)c1ccccc1 (stereo not given)	L major viab 84.8 (no result: Beta cell apopt, CSC inhib) | Lmaj promast 1uM inactive
OCC[C@H]1C[C@@H](O)[C@H](O)[C@@]2(CCc3ccccc3O2)O1	none (no result: T cruzi inh, L major viab, SKKanGAS inh)
CN(Cc1cc([N+](=O)[O-])c2cccnc2c1O)C1CCCCC1	none
COc1ccccc1NC(=O)c1cc2c(s1)-c1ccccc1S(=O)(=O)C2	none (no result: L major viab)
COc1cc2c(cc1NC(=S)NC(=O)c1c(OC)cccc1OC)oc1ccccc12	L major viab 88 (no result: SKKanGAS inh) | Lmaj promast 1uM inactive
O=C(CCCN1CCC(O)(c2cccc(C(F)(F)F)c2)CC1)c1ccc(F)cc1	none (no result: T cruzi inh, L major viab, SKKanGAS inh)
Cc1ccc(NC(=O)O/N=C2\CCCCC2c2ccc([N+](=O)[O-])cc2[N+](=O)[O-])cc1 (stereo not given)	L major viab 99 | Lmaj promast 1uM inactive
COc1ccccc1NC(=O)Cc1nnc(SCC(=O)NC2=NCCS2)n1C	none (no result: L major viab)
CCCCn1c(SCC(=O)NCc2ccc(OC)c(C(=O)O)c2)nc2cc(S(N)(=O)=O)ccc21	none (no result: L major viab)
CC(C)CN1CCC(CN(C)Cc2nc(-c3cnccn3)no2)CC1	none
CSc1cccc(NC(=O)c2[nH]c(C)c(C(C)=O)c2C)c1	none (no result: Beta cell apopt, L major viab)
COc1ccccc1N1CCN(C(=O)C2CCN(S(=O)(=O)c3ccc4c(c3)CC(C)N4C(=O)C3CC3)CC2)CC1 (stereo not given)	none (no result: L major viab)
CCOC(=O)c1c(C)oc2ccc(O)c(CN3CCCCC3)c12	L major viab 88 | Lmaj promast 1uM inactive
CC(C)C1N=C(c2ccc3c(c2)OCO3)CC(c2ccccc2O)N1 (stereo not given)	L major viab 99 | Lmaj promast 1uM inactive
COc1ccc([C@H]2CC(=O)C=C(c3cc(Cl)ccc3C)C2)cc1	none (no result: T cruzi inh, L major viab, SKKanGAS inh)
COc1ccc(O[C@H]2C=C[C@@H](c3ccccc3)O[C@@H]2CO/N=C(\C)CCN2CCCCc3nc(C)c(C)cc32)cc1	L major viab 84 (no result: Beta cell apopt, T cruzi inh, SKKanGAS inh, Mdm2-MdmX inh, CSC inhib) | Lmaj promast 1uM inactive
CCN1CCN(C(=O)C(=O)c2cn(CC(=O)N3CCCCCC3)c3ccccc23)CC1	none (no result: L major viab)
CN(CC(=O)Nc1ccccc1C(F)(F)F)C(=O)C1CCN(S(=O)(=O)c2ccc3c(c2)OCCO3)CC1	none (no result: L major viab)
O=C(NC1CC1)C1=C[C@@H](C2CCCCC2)C[C@@H](OCCCCO)O1	none
[O-][N+]1=c2ccc(Nc3ccccc3)cc2=NC12CCCCC2	Beta cell apopt 106.7, L major viab 100.4, CSC inhib 79.6 (no result: Mdm2-MdmX inh) | Lmaj promast 1uM 66.1
CCN(CC)C(=S)SSC(=S)N(CC)CC	Beta cell apopt inconclusive, L major viab 100.3 | Lmaj promast 1uM 98.0
Cn1c(=O)c2nc(-c3ccccc3)oc2c2ccccc21	L major viab 91.8 | Lmaj promast 1uM 72.3
Cc1cc(NS(=O)(=O)c2ccc(NC(=O)Cc3ccc([N+](=O)[O-])cc3)cc2)nc(C)n1	none (no result: T cruzi inh, L major viab, SKKanGAS inh)
COc1cccc(C(=O)NC2CCN(C(=O)N3c4ccccc4Sc4ccccc43)CC2)c1	T cruzi inh 69.5, L major viab 70.8 | Lmaj promast 1uM inactive
O=C(Nc1nc(-c2cc(F)ccc2F)cs1)c1ccccn1	SKKanGAS inh inconclusive
CCOc1ccc(S(=O)(=O)NC(C)(C)C)cc1-c1nc2c(C(C)(C)C)nn(C)c2c(=O)[nH]1	T cruzi inh 67.4, L major viab 70.8 (no result: Beta cell apopt, CSC inhib) | Lmaj promast 1uM inactive
COc1cccc(CN2CC(C(=O)NCCn3ccc(C)n3)CCC2=O)c1 (stereo not given)	none (no result: L major viab)
Cc1ccnn1CCC(=O)N1CCCC(Nc2ccc(F)c(F)c2)C1 (stereo not given)	none (no result: L major viab, CSC inhib)
CC(C)C(O)(C#CCN1CCCCC1)c1ccccc1 (stereo not given)	L major viab 92.9 | Lmaj promast 1uM inactive
O=C(NC1CCCCC1)C(=O)c1c[nH]c2ccccc12	none (no result: L major viab)
O=C(Nc1ccc2c(c1)OCO2)C1CC(=O)N(c2cccc(Cl)c2)C1 (stereo not given)	none (no result: Beta cell apopt, L major viab)
Cc1ccc(S(=O)(=O)C(c2ccccc2)c2c(C)noc2C)cc1 (stereo not given)	L major viab 60.8 (no result: Mdm2-MdmX inh) | Lmaj promast 1uM inactive
CC(=O)c1cccc(S(=O)(=O)N2CCN(c3nc4cc(C)cc(C)c4cc3C#N)CC2)c1	T cruzi inh inconclusive, L major viab 50.1 | Lmaj promast 1uM inactive
Cn1ncc(Cl)c1C(=O)Nc1cccc(Cl)c1	none
CCOc1ccc(N(C(=O)c2cnsn2)C(C(=O)NC2CCCCC2)c2ccncc2)cc1 (stereo not given)	L major viab 76 | Lmaj promast 1uM inactive
CCOC(=O)/C(C#N)=C/c1cccc(F)c1	none
